NPY2 pot ag: potentiators or agonists of human neuropeptide Y receptor Y2; 0.45% of 220,000 active; cells expressing NPY-Y2, potentiator/agonist read-out; activation, % at 3.6 µM; in the data active = activation above about 27%;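 also: cells stimulated with NPY near EC25 plus isoproterenol at EC100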
Cl transport mod: modulates chloride dependent transport by human KCC2 | Q9H2X9 | KCC2 cells, thallium flux FluoZin-2 fluorescence | B-score of Tl+ flux slope (higher = more flux/activation; lower = inhibition) at 10 µM | 2.2% of 190,000 active;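 active = thallium flux slope and its plate-corrected score both differing from the plate sample mean at a set confidence after two filtering rounds, in either direction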;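 also: slope of fluorescence scaled to starting intensity during 10 to 20 s after thallium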
Target sequence (Q9H2X9 whole entry, looked up): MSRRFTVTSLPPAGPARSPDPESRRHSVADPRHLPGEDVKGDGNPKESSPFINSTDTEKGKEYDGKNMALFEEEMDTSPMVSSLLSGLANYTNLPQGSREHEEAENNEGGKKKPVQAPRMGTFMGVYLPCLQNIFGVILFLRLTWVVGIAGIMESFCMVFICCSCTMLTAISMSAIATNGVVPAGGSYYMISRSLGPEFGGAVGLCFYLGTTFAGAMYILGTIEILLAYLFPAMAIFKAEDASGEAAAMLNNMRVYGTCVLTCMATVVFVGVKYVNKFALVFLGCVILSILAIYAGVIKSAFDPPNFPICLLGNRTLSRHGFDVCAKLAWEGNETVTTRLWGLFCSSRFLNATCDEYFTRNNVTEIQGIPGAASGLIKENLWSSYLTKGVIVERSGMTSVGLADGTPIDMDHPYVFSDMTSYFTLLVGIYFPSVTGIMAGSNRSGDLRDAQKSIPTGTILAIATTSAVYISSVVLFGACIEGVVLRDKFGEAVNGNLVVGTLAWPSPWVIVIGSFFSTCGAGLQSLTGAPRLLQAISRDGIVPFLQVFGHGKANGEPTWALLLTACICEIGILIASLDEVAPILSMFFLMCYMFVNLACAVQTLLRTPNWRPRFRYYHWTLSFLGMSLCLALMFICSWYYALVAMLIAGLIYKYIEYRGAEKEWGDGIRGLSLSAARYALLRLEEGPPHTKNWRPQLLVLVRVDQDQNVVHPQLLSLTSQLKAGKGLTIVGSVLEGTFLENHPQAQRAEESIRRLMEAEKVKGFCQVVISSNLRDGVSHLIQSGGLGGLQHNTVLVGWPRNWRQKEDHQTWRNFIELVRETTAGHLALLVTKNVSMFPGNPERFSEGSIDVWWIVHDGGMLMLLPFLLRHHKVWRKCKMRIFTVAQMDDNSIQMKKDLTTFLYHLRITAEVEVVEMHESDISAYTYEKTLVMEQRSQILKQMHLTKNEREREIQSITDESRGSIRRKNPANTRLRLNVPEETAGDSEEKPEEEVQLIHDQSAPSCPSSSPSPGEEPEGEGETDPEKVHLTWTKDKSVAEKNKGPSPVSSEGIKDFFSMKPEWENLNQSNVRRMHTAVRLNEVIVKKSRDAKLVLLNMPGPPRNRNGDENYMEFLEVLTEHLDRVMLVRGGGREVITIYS
NPY Y2 blocker: blocks the human neuropeptide Y Y2 receptor. P49146. NPY-Y2 expressing cells, antagonist mode. inhibition, % at 2.7 µM. 0.99% of 140,000 active. AID 793; in the data active = inhibition above about 17%
NPY-Y1 antag: blocks the human neuropeptide Y Y1 receptor; P25929; HEK293-CNG Y1 cells, membrane potential fluorescence; NPY at EC95, then isoproterenol; inhibition, % at 3.6 µM; 1% of 200,000 active;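 active = inhibition above the campaign mean inhibition of all tested compounds plus 3 SD, cut at about 20% in these data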
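Test system – HEK293 Y1/CNG channel cell line · Also added – NPY agonist 25 nM, then isoproterenol 1 µM plus Ro 20-1724 25 µM · Compound dosing – one concentration, 3.6 µM, in 0.4% DMSO · Schedule – compound incubation 1 h at room temperature, readout 45 min post-stimulation · Technique – fluorescence, membrane potential probe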
Furin inhibitor: inhibitors of human furin. P09958. 0.061% of 220,000 active. AID 463115. inhibition, % at 20 µM or 30 µM. purified furin, fluorogenic substrate cleavage; in the data active = inhibition above about 25%
NPY1 pot ag: potentiates or activates human NPY-Y1 receptor; P25929; activation, % at 3.6 µM; NPY-Y1 expressing cells, potentiator/agonist activation; 0.37% of 220,000 active; in the data active = activation above about 33%, passing the limit was not always enough;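 also: cells stimulated with NPY at EC10 then isoproterenol at EC100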
KCC2 sec1: KCC2 (human) modulation, secondary assay. shares compounds with Cl transport mod. HEK293-KCC2, thallium flux, FluoZin2 fluorescence; hits give high values. normalised thallium flux (F/F0 slope) at 10 µM. 15% of 3,700 active. AID 1713;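 active = thallium flux slope above the same plate's solvent-only control mean plus 3 SD; inconclusive = the two replicate wells disagree; inactive = no significant difference from solvent-only control wells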
KCC2 bumet counter: bumetanide-insensitive thallium flux in KCC2 cells with ouabain, counter-screen; HEK293-KCC2 + bumetanide/ouabain, thallium flux FluoZin2; hits give high values; AID 1714; normalized thallium flux at 10 µM; 49% of 3,700 active; shares compounds with Cl transport mod;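 active = thallium entry rate above the same plate's blocked-transporter control wells by more than 3 SD; inconclusive = the two repeat wells disagree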;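 also: raw slope of fluorescence over initial fluorescence between 10 and 20 s after thallium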
KCC2 secondary2: KCC2 (human) modulation, second secondary assay; normalized thallium flux at 10 µM; shares compounds with Cl transport mod; 23% of 3,700 active; HEK293-KCC2, thallium flux FluoZin2 fluorescence; actives lie on both sides; F/F0 rise rate, 10–20 s post-thallium;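 active = thallium flux slope more than 3 SD above or below the plate's solvent-only control mean, mostly below; inconclusive = the two repeat wells disagreed; inactive = no significant shift from solvent-only controls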
HEK293 Tl flux: counter-screen for KCC2 modulators: effect in parental HEK293 cells. thallium flux FluoZin2, ouabain; baseline-ratio fluorescence slope, 10–20 s after thallium. 46% of 3,700 active. thallium flux rate (normalised fluorescence) at 10 µM. shares compounds with Cl transport mod;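 active = thallium flux rate significantly above the same plate's solvent-only control wells, beyond their mean plus 3 SD; inconclusive = the two replicate wells gave conflicting results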
KCC2 retest ouab: confirmation of human KCC2 modulators with ouabain; shares compounds with Cl transport mod; HEK293-KCC2, thallium flux FluoZin2 fluorescence; bidirectional: low = inhibitor, high = activator; raw Tl+ flux slope (below DMSO = inhibition, above = activation) at 10 µM; 48% of 3,700 active; AID 1717;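 active = thallium flux slope beyond 3 SD from same-plate DMSO control mean in most replicates, usually higher, sometimes lower; inconclusive = repeat tests gave conflicting results; inactive = no significant difference from controls in most replicates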;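 also: slope of initial-normalized fluorescence between seconds 10 and 20 after thallium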
HEK293 Tl flux2: counter-screen for KCC2 modulators: effect in parental HEK293 cells; thallium flux FluoZin-2 fluorescence slope; thallium flux slope at 10 µM; shares compounds with Cl transport mod; 33% of 3,700 active; AID 1718;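 active = thallium flux slope above the same plate's solvent-control mean plus 3 SD in both duplicate wells; inconclusive = duplicate wells that disagreed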;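 also: run without ouabain in cells lacking the KCC2 cotransporter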
Hits are given with their value; 0 = inactive; ? = inconclusive; - = no result given. This is a sample that favours compounds with a hit; in the whole collection about 3.7% have one here.

SMILES	NPY2 pot ag	Cl transport mod	NPY Y2 blocker	NPY-Y1 antag	Furin inhibitor	NPY1 pot ag	KCC2 sec1	KCC2 bumet counter	KCC2 secondary2	HEK293 Tl flux	KCC2 retest ouab	HEK293 Tl flux2
COc1ccc(/C=C2\CCCC(C(=O)C(F)(F)F)=C2O)cc1	0	-	0	0	0	0	0	0.0243	0	0.0114	0.0336	0.0105
CCOC(=O)c1cc2c(ccn2-c2ccc(F)cc2)n1CC(=O)NC(C)(C)C	0	-5.55	-	0	0	0	0	0	0.0241	0	0.0171	0
N#Cc1nc(Cc2cccc3ccccc23)oc1N1CCOCC1	0	-6	0	0	0	0	0	0	0.022	0	0.012	0
CCOc1ccccc1CNC(=O)C1CCN(c2nc3ccccc3o2)CC1	0	-	0	0	0	0	0	?	?	0	0	0
CN(C)S(=O)(=O)c1cccc(NC(=O)COC(=O)CNC(=O)c2ccccc2F)c1	0	0	-	-	0	0	-	-	-	-	-	-
CCCn1c(SCN2C(=O)c3ccccc3C2=O)nc2cc(Cl)ccc2c1=O	0	106	0	0	0	0	0.038	0.17	0.053	0.092	0.084	0.046
C=C(C)CNC(=S)N/N=C/c1c(F)cccc1F	0	16	-	0	0	0	0.02	0.048	?	0.023	0.03	0.025
Cc1ccc(NC(=O)Nc2ncnc3nc[nH]c23)cc1	0	0	-	-	0	0	-	-	-	-	-	-
O=C(O)COc1c(-c2ccccc2)oc2ccccc2c1=O	0	0	0	0	0	0	-	-	-	-	-	-
Cc1noc(C(=O)NCc2ccc(F)cc2)c1Cl	0	6.8	0	0	0	0	0	0	0	0	0	0
CC(C)CNC(=O)c1ccccc1NC(=O)c1ccccc1N(C)S(C)(=O)=O	0	-3.8	0	0	0	0	0	0	?	?	0	0
CC(C)CNC(=O)c1ccc(NC(=O)c2cccs2)cc1	0	0	0	0	0	0	-	-	-	-	-	-
Nc1c(C(=O)c2ccc(Cl)cc2)sc2nsc(SCCN3CCOCC3)c12	0	0	-	-	0	0	-	-	-	-	-	-
Cc1cccc(NC(=O)C2NC(=O)CC2c2ccccc2)c1C (stereo unspecified)	0	-	0	0	0	0	-	-	-	-	-	-
CCOc1ccccc1N1CCN(CC(O)COc2ccc3c(C)cc(=O)oc3c2)CC1 (stereo unspecified)	0	6.3	0	0	0	0	0	0	0	0	0	0
COc1ccc(C(=O)NC(=S)N2CCCc3ccccc32)cc1OC	0	5.27	-	0	0	0	0	0.0231	0	0.0124	?	0.0121
COCC(=O)Nc1ccc(C(=O)Nc2ccccc2Cl)cc1	0	-	-	0	0	0	-	-	-	-	-	-
CCCc1nc2ccccc2c(=O)n1N	0	12	0	0	0	0	0	0	0	0	0	0
O=C(c1cc(COc2ccc(F)cc2Cl)on1)N1CCCC(OCc2cccnc2)C1 (stereo unspecified)	0	-	-	0	0	0	0	0	0	0	0.014	?
COc1ccc2c(c1)C(=O)[C@@H](O)[C@H](c1ccc(OC)c(Br)c1)O2	0	6	0	0	0	0	0	0.014	0	0.02	?	0
C/C(Cl)=C\Cn1c(O)c(N=NC(N)=S)c2cc(Br)ccc21	0	36	-	0	0	0	0	0.029	0.054	0.043	0.062	0.03
CN(CC(CC(=O)Nc1nncs1)c1ccccc1)S(=O)(=O)c1ccccc1 (stereo unspecified)	0	-	0	0	0	0	-	-	-	-	-	-
Cn1c(NC(=S)Nc2ccccc2)nc2ccccc21	0	7.44	0	0	0	0	?	0.0638	0	0.0229	0.0426	0.0142
C=CCn1c(NS(=O)(=O)c2ccccc2)c(S(=O)(=O)c2ccc(C)cc2)c2nc3ccccc3nc21	0	0	0	0	0	0	-	-	-	-	-	-
O=C1Nc2ccccc2S/C1=C/Nc1cccc(Cl)c1	0	-	0	0	0	0	0	?	0	0	0.015	0
